Key:
Escherichia coli [1] = assay: Synergistic antibacterial activity against Escherichia coli DH10B transfected with pBR322-catI-KPC-2 assessed as meropenem MIC at 4 ug/ml by broth microdilution method; assay type: functional; conditions: dose 4 µg/ml
Summary of the method: (§1)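 Broth microdilution per CLSI guidelines, using custom frozen panels. […] Each partner drug was also tested alone. MICs were run in triplicate and the modal value is reported.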

Klebsiella pneumoniae [2] = assay: Synergistic antibacterial activity against Klebsiella pneumoniae 1315/2198 producing KPC-3 assessed as meropenem MIC at 4 ug/ml by broth microdilution method; assay type: functional; conditions: dose 4 µg/ml; summary of the method: as §1
Bacteria [3] = assay: Inhibition of bacteria OXA-48 assessed as half life using nitrocefin as substrate
Acinetobacter baumannii [4] = assay: Synergistic antibacterial activity against Acinetobacter baumannii PR440 producing OXA-23/24/40 assessed as meropenem MIC at 4 ug/ml by broth microdilution method; assay type: functional; conditions: dose 4 µg/ml
Acinetobacter baumannii [5] = assay: Synergistic antibacterial activity against ADC deleted Acinetobacter baumannii assessed as meropenem MIC at 4 ug/ml by broth microdilution method; assay type: functional; conditions: dose 4 µg/ml
Bacteria [6] = assay: Inhibition of bacteria ADC-7 assessed as Koff rate using nitrocefin as substrate incubated for 30 mins
Acinetobacter baumannii [7] = assay: Synergistic antibacterial activity against Acinetobacter baumannii PR474 producing OXA-23/24/40 assessed as cefepime MIC at 4 ug/ml by broth microdilution method; assay type: functional; conditions: dose 4 µg/ml
Klebsiella pneumoniae [8] = assay: Synergistic antibacterial activity against Klebsiella pneumoniae 901/1860 producing KPC-3 assessed as cefepime MIC at 4 ug/ml by broth microdilution method; assay type: functional; conditions: dose 4 µg/ml
Klebsiella pneumoniae [9] = assay: Synergistic antibacterial activity against Klebsiella pneumoniae NY BS producing OXA-232 assessed as cefepime MIC at 4 ug/ml by broth microdilution method; assay type: functional; conditions: dose 4 µg/ml
Klebsiella pneumoniae [10] = assay: Synergistic antibacterial activity against Klebsiella pneumoniae 660/1568 producing KPC-3 assessed as meropenem MIC at 4 ug/ml by broth microdilution method; assay type: functional; conditions: dose 4 µg/ml; summary of the method: as §1
Klebsiella pneumoniae [11] = assay: Synergistic antibacterial activity against Klebsiella pneumoniae jefferson 1775 producing OXA-48 assessed as meropenem MIC at 4 ug/ml by broth microdilution method; assay type: functional; conditions: dose 4 µg/ml
Klebsiella pneumoniae [12] = assay: Synergistic antibacterial activity against Klebsiella pneumoniae 11978 producing OXA-48 assessed as meropenem MIC at 4 ug/ml by broth microdilution method; assay type: functional; conditions: dose 4 µg/ml; summary of the method: as §1
Pseudomonas aeruginosa [13] = assay: Antibacterial activity against Pseudomonas aeruginosa CL232 by broth microdilution method; assay type: functional
Bacteria [14] = assay: Inhibition of bacteria OXA-48 assessed as Koff rate using nitrocefin as substrate incubated for 30 mins
Acinetobacter baumannii [15] = assay: Synergistic antibacterial activity against Acinetobacter baumannii PR448 producing OXA-23 assessed as meropenem MIC at 4 ug/ml by broth microdilution method; assay type: functional; conditions: dose 4 µg/ml
Escherichia coli [16] = assay: Antibacterial activity against Escherichia coli DH10B transfected with pBC SK (-) PDC-3 by broth microdilution method; assay type: functional
Acinetobacter baumannii [17] = assay: Synergistic antibacterial activity against Acinetobacter baumannii PR323 producing OXA-24/40 assessed as cefepime MIC at 4 ug/ml by broth microdilution method; assay type: functional; conditions: dose 4 µg/ml
Acinetobacter baumannii [18] = assay: Synergistic antibacterial activity against ADC deleted Acinetobacter baumannii assessed as cefepime MIC at 4 ug/ml by broth microdilution method; assay type: functional; conditions: dose 4 µg/ml
Acinetobacter baumannii [19] = assay: Synergistic antibacterial activity against Acinetobacter baumannii PR408 producing OXA-24/40 assessed as meropenem MIC at 4 ug/ml by broth microdilution method; assay type: functional; conditions: dose 4 µg/ml
Escherichia coli [20] = assay: Synergistic antibacterial activity against Escherichia coli DH10B transfected with pBC SK (-) KPC-3 assessed as meropenem MIC at 4 ug/ml by broth microdilution method; assay type: functional; conditions: dose 4 µg/ml
Klebsiella pneumoniae [21] = assay: Synergistic antibacterial activity against Klebsiella pneumoniae CAV 1636 producing OXA-181 assessed as cefepime MIC at 4 ug/ml by broth microdilution method; assay type: functional; conditions: dose 4 µg/ml
Acinetobacter baumannii [22] = assay: Synergistic antibacterial activity against ADC deleted Acinetobacter baumannii transfected with pWH1266 OXA-23 assessed as cefepime MIC at 4 ug/ml by broth microdilution method; assay type: functional; conditions: dose 4 µg/ml
Pseudomonas aeruginosa [23] = assay: Synergistic antibacterial activity against Pseudomonas aeruginosa 776 assessed as cefepime MIC at 4 ug/ml by broth microdilution method; assay type: functional; conditions: dose 4 µg/ml
Pseudomonas aeruginosa [24] = assay: Antibacterial activity against Pseudomonas aeruginosa 776 by broth microdilution method; assay type: functional
Acinetobacter baumannii [25] = assay: Synergistic antibacterial activity against ADC deleted Acinetobacter baumannii transfected with pWH1266 producing OXA-24/40 assessed as meropenem MIC at 8 ug/ml by broth microdilution method; assay type: functional; conditions: dose 8 µg/ml
Klebsiella pneumoniae [26] = assay: Synergistic antibacterial activity against Klebsiella pneumoniae 660/1568 producing KPC-3 assessed as meropenem MIC at 8 ug/ml by broth microdilution method; assay type: functional; conditions: dose 8 µg/ml; summary of the method: as §1
Pseudomonas aeruginosa [27] = assay: Synergistic antibacterial activity against Pseudomonas aeruginosa CL232 assessed as cefepime MIC at 8 ug/ml by broth microdilution method; assay type: functional; conditions: dose 8 µg/ml
Acinetobacter baumannii [28] = assay: Synergistic antibacterial activity against Acinetobacter baumannii PR408 producing OXA-24/40 assessed as meropenem MIC at 8 ug/ml by broth microdilution method; assay type: functional; conditions: dose 8 µg/ml
Klebsiella pneumoniae [29] = assay: Synergistic antibacterial activity against Klebsiella pneumoniae 761/1723 producing KPC-3 assessed as cefepime MIC at 8 ug/ml by broth microdilution method; assay type: functional; conditions: dose 8 µg/ml; summary of the method: as §1
Escherichia coli [30] = assay: Synergistic antibacterial activity against Escherichia coli DH10B transfected with pBC SK (-) OXA-48 assessed as meropenem MIC at 8 ug/ml by broth microdilution method; assay type: functional; conditions: dose 8 µg/ml; summary of the method: as §1
Klebsiella pneumoniae [31] = assay: Synergistic antibacterial activity against Klebsiella pneumoniae jefferson 1773 producing OXA-181 assessed as cefepime MIC at 8 ug/ml by broth microdilution method; assay type: functional; conditions: dose 8 µg/ml
Klebsiella pneumoniae [32] = assay: Synergistic antibacterial activity against Klebsiella pneumoniae 660/1568 producing KPC-3 assessed as cefepime MIC at 8 ug/ml by broth microdilution method; assay type: functional; conditions: dose 8 µg/ml; summary of the method: as §1
Acinetobacter baumannii [33] = assay: Synergistic antibacterial activity against ADC deleted Acinetobacter baumannii assessed as meropenem MIC at 8 ug/ml by broth microdilution method; assay type: functional; conditions: dose 8 µg/ml
Klebsiella pneumoniae [34] = assay: Synergistic antibacterial activity against Klebsiella pneumoniae 1084/1957 producing KPC-3 assessed as meropenem MIC at 8 ug/ml by broth microdilution method; assay type: functional; conditions: dose 8 µg/ml; summary of the method: as §1
Klebsiella pneumoniae [35] = assay: Synergistic antibacterial activity against Klebsiella pneumoniae 901/1860 producing KPC-3 assessed as cefepime MIC at 8 ug/ml by broth microdilution method; assay type: functional; conditions: dose 8 µg/ml
Klebsiella pneumoniae [36] = assay: Synergistic antibacterial activity against Klebsiella pneumoniae 935/1884 producing KPC-3 assessed as cefepime MIC at 8 ug/ml by broth microdilution method; assay type: functional; conditions: dose 8 µg/ml
Acinetobacter baumannii [37] = assay: Synergistic antibacterial activity against Acinetobacter baumannii PR381 producing OXA-24/40 assessed as cefepime MIC at 8 ug/ml by broth microdilution method; assay type: functional; conditions: dose 8 µg/ml
Klebsiella pneumoniae [38] = assay: Synergistic antibacterial activity against Klebsiella pneumoniae 935/1884 producing KPC-3 assessed as meropenem MIC at 8 ug/ml by broth microdilution method; assay type: functional; conditions: dose 8 µg/ml
Klebsiella pneumoniae [39] = assay: Synergistic antibacterial activity against Klebsiella pneumoniae 977/1916 producing KPC-3 assessed as meropenem MIC at 8 ug/ml by broth microdilution method; assay type: functional; conditions: dose 8 µg/ml
Klebsiella pneumoniae [40] = assay: Synergistic antibacterial activity against Klebsiella pneumoniae 440/1360 producing KPC-2 assessed as meropenem MIC at 8 ug/ml by broth microdilution method; assay type: functional; conditions: dose 8 µg/ml; summary of the method: as §1
Klebsiella pneumoniae [41] = assay: Synergistic antibacterial activity against Klebsiella pneumoniae 729/1679 producing KPC-3 assessed as cefepime MIC at 8 ug/ml by broth microdilution method; assay type: functional; conditions: dose 8 µg/ml; summary of the method: as §1

| Compound | MIC (Escherichia coli [1]) [µg/mL] | MIC (Klebsiella pneumoniae [2]) [µg/mL] | MIC (Acinetobacter baumannii [4]) [µg/mL] | MIC (Acinetobacter baumannii [5]) [µg/mL] | K (Bacteria [6]) | MIC (Acinetobacter baumannii [7]) [µg/mL] | MIC (Klebsiella pneumoniae [8]) [µg/mL] | MIC (Klebsiella pneumoniae [9]) [µg/mL] | MIC (Klebsiella pneumoniae [10]) [µg/mL] | MIC (Klebsiella pneumoniae [11]) [µg/mL] | MIC (Klebsiella pneumoniae [12]) [µg/mL] | MIC (Pseudomonas aeruginosa [13]) [µg/mL] | MIC (Acinetobacter baumannii [15]) [µg/mL] | MIC (Escherichia coli [16]) [µg/mL] | MIC (Acinetobacter baumannii [17]) [µg/mL] | MIC (Acinetobacter baumannii [18]) [µg/mL] | MIC (Acinetobacter baumannii [19]) [µg/mL] | MIC (Escherichia coli [20]) [µg/mL] | MIC (Klebsiella pneumoniae [21]) [µg/mL] | MIC (Acinetobacter baumannii [22]) [µg/mL] | also measured |
| --- | --- | --- | --- | --- | --- | --- | --- | --- | --- | --- | --- | --- | --- | --- | --- | --- | --- | --- | --- | --- | --- |
| NC(=O)[C@@H]1CC[C@@H]2CN1C(=O)N2OS(=O)(=O)[O-].[Na+] [AVIBACTAM SODIUM] | ≤ 0.12 | ≤ 0.12 | > 16 | ≤ 0.12 | 3.5 10^-4/s | > 16 | ≤ 0.12 | 0.5 | ≤ 0.12 | ≤ 0.12 | 1 | > 16 | > 16 | > 16 | > 16 | 0.5 | > 16 | ≤ 0.12 | 0.5 | – | T1/2 (Bacteria [3]): 16.7 h; K (Bacteria [14]): 1.2 10^-5/s |
| O.O=C(NC1CCNCC1)[C@@H]1CC[C@@H]2CN1C(=O)N2OS(=O)(=O)O [RELEBACTAM] | ≤ 0.12 | ≤ 0.12 | > 16 | ≤ 0.12 | 3 10^-4/s | > 16 | ≤ 0.12 | 2 | ≤ 0.12 | 2 | > 16 | > 16 | > 16 | > 16 | > 16 | 0.25 | > 16 | ≤ 0.12 | 4 | > 16 | MIC (Pseudomonas aeruginosa [23]): 16 µg/mL; MIC (Pseudomonas aeruginosa [24]): > 16 µg/mL |
| O=C(NNC(=O)[C@@H]1CC[C@@H]2CN1C(=O)N2OS(=O)(=O)O)[C@@H]1CCCNC1 [ZIDEBACTAM] | ≤ 0.12 | ≤ 0.12 | > 16 | ≤ 0.12 | 1.1 10^-3/s | 8 | ≤ 0.12 | ≤ 0.12 | ≤ 0.12 | ≤ 0.12 | ≤ 0.12 | – | > 16 | – | 4 | 0.25 | > 16 | ≤ 0.12 | ≤ 0.12 | 16 | MIC (Acinetobacter baumannii [25]): > 16 µg/mL; MIC (Klebsiella pneumoniae [26]): ≤ 0.12 µg/mL; MIC (Pseudomonas aeruginosa [27]): 16 µg/mL; MIC (Acinetobacter baumannii [28]): > 16 µg/mL; MIC (Klebsiella pneumoniae [29]): ≤ 0.12 µg/mL; MIC (Escherichia coli [30]): ≤ 0.12 µg/mL; MIC (Klebsiella pneumoniae [31]): ≤ 0.12 µg/mL; MIC (Klebsiella pneumoniae [32]): ≤ 0.12 µg/mL; MIC (Acinetobacter baumannii [33]): ≤ 0.12 µg/mL; MIC (Klebsiella pneumoniae [34]): ≤ 0.12 µg/mL; MIC (Klebsiella pneumoniae [35]): ≤ 0.12 µg/mL; MIC (Pseudomonas aeruginosa [23]): 16 µg/mL; MIC (Klebsiella pneumoniae [36]): ≤ 0.12 µg/mL; MIC (Acinetobacter baumannii [37]): 16 µg/mL; MIC (Klebsiella pneumoniae [38]): ≤ 0.12 µg/mL; MIC (Klebsiella pneumoniae [39]): ≤ 0.12 µg/mL; MIC (Klebsiella pneumoniae [40]): ≤ 0.12 µg/mL; MIC (Klebsiella pneumoniae [41]): ≤ 0.12 µg/mL |

From ChEMBL document CHEMBL5247575 (J Med Chem, 2018)
